Only some compounds are listed: those with a hit (about 8.7% of all), similar ones and a draw of the others.
Cav32 inh: inhibitors of human Cav3.2 T-type calcium channel. O95180. Cav3.2-expressing cells, Fluo-4 calcium fluorescence FDSS; active compounds read low. B-score at 10 µM. hit rate 4% among 100,000. AID 449739;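 active = single-dose well whose peak fluorescence ratio is a statistical outlier from its plate by either plate-standardised score or position-corrected B-score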
E coli WT exp: E. coli BW25113 growth inhibition, expanded screen | hit rate 0.15% among 98,000 | OD600 absorbance | growth inhibition, % at 100 µM;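 active = growth inhibition above about 50% at one test dose, limit read from the data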;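 also: growth measured after 20 h incubation at 37 °C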
Ecoli tolC: E. coli tolC mutant growth inhibition | E. coli BW25113 tolC mutant growth, OD615 | growth inhibition, % at 10 µM (by protocol) | hit rate 2.2% among 65,000;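 active = growth inhibition at or above a cutoff equal to the mean over every tested compound plus 3 SD, cut at about 60% in these data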;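 also: growth measured after 20 h incubation at 37 °C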
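Test system: tolC-deleted E. coli BW25113; medium: LB with kanamycin 50 µg/mL; compound: single-point testing at 10 µM; incubation: 20 h compound exposure of bacteria at 37 °C; signal: OD at 615 nm; evaluation: growth inhibition in percent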
PTK2B oligo ant: Pyk2 (human) oligomerization antagonism | Q14289 | Q293 cells, Pyk2 FERM NanoBiT luminescence; active compounds read low | z-score (the deposit names both 25 µM and 10 µM) | hit rate 0.83% among 99,000 | AID 1347419;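 active = Z-score of -3 or lower, scaled per plate to the spread of control and sample wells; inactive = z-score above -3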;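 also: negative z-score means lost luminescence so less FERM oligomerization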
PostGolgi yeast: growth inhibition of a yeast mutant, post-Golgi transport screen; inhibition, % at 10 µM; hit rate 0.9% among 98,000; AID 739; post-Golgi transport phenotypic cell assay;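 also: yeast cells grown in 1536-well plates; yeast grown about 18 h at 30C before absorbance read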
PostGolgi ctrl: inhibits growth of the yeast control strain; efflux-deficient yeast background strain, growth absorbance A615, 16 h; inhibition, % at 10 µM; hit rate 5% among 98,000
Large screens that a line does not name were inactive. Rule as the data show it, unless noted: active = inhibition above about 30%; inactive = the rest.

Nc1ccc(C(=O)N/N=C/c2ccccc2)cc1	Cav32 inh -5.08 (no result: Ecoli tolC)
O=C(Cn1nc(Cl)nc1Cl)c1cc2ccccc2oc1=O	none
Cc1cc(/C=N/n2cnnc2)c(C)n1-c1ccc(OCc2ccc(Cl)cc2)cc1	PostGolgi ctrl 78 (no result: Ecoli tolC)
CCn1c(CSc2nc3ccccc3s2)nc2ccccc21	Cav32 inh -5.7
CCOC(=O)CCCn1ncn2c(cc3occc32)c1=O	none (no result: Ecoli tolC)
COc1cc(S(=O)(=O)N2CCOCC2)ccc1NC(=O)COC(=O)C12CC3CC(CC(C3)C1)C2	PostGolgi ctrl 35
O=C(NC(c1ccccc1)c1c(O)ccc2ccccc12)c1ccccc1Cl (stereo not drawn)	PTK2B oligo ant -3.3 (no result: Ecoli tolC)
Cc1nn(-c2ccccc2)c(N2CCCC2)c1/C=N/n1cnc2scc(-c3ccccc3)c2c1=O	Cav32 inh -5.63
C=CCn1c(C)cc(C(=O)CSc2nc3ccccc3[nH]2)c1C	none (no result: Ecoli tolC)
O=C(c1ccccc1)N1CCN(C(=O)c2cc3ccccc3o2)CC1	PostGolgi ctrl 30.7 (no result: Ecoli tolC)
CCC1Sc2ccccc2N(CC(=O)NCCC2=CCCCC2)C1=O (stereo not drawn)	Cav32 inh -5.8, PostGolgi ctrl 36.7 (no result: Ecoli tolC)
O=[N+]([O-])c1cc(S(=O)(=O)c2ccc(N3CCCCC3)c([N+](=O)[O-])c2)ccc1N1CCCCC1	none (no result: Cav32 inh, E coli WT exp, Ecoli tolC, PostGolgi yeast, PostGolgi ctrl)
Cc1cc(N2C3CCC2CC(O)(c2ccc(F)cc2)C3)nc(-c2ccccc2)n1 (stereo not drawn)	Ecoli tolC 100, PTK2B oligo ant -3.1
CC(C)(C)NC(=O)CN(C(=O)CS(=O)CC(=O)Nc1ccc(F)cc1)c1ccccc1 (stereo not drawn)	none
COc1ccccc1CNC(=O)c1csc(Cc2ccc(Cl)cc2)n1	Cav32 inh -8, PostGolgi ctrl 56 (no result: Ecoli tolC)
Cc1ccc(-c2ccc(C3C(C#N)=C(N)Oc4n[nH]c(C)c43)o2)cc1 (stereo not drawn)	none (no result: Ecoli tolC)
O=[N+]([O-])c1ccc(N2CCN(S(=O)(=O)c3ccc(Cl)cc3)CC2)cc1NCc1cccnc1	PostGolgi yeast 70.9 (no result: Ecoli tolC)
C=CCn1c(SCC(=O)Nc2cc(C)on2)nc2sc(CC)cc2c1=O	none (no result: Ecoli tolC)
Cc1ccc(-n2c(C)nc3c(cnn3-c3ccc(C)c(C)c3)c2=O)cc1C	PostGolgi ctrl 47 (no result: Ecoli tolC, PTK2B oligo ant)
CCOC(=O)C1CCCN(C(=O)CSc2nccn2C)C1 (stereo not drawn)	none
Cc1cc2cc(CNC(=O)c3ccc(S(=O)(=O)N(C)C)cc3)ccc2n1C	PostGolgi ctrl 31 (no result: Ecoli tolC, PTK2B oligo ant)
CC(=O)Nc1nc2ccccc2n1CCOc1ccccc1	none
COc1ccc(S(=O)(=O)N2CCC(C(=O)N3CCc4ccccc4C3)CC2)cc1C	Cav32 inh -5 (no result: Ecoli tolC)
CC(=O)OC(c1nc2ccccc2c(=O)n1C1CC2(OC1=O)c1ccccc1N1C(=O)C(C)(C)N(O)C12)C(C)C (stereo not drawn)	none (no result: E coli WT exp, Ecoli tolC, PTK2B oligo ant, PostGolgi yeast, PostGolgi ctrl)
COCCN1Cc2cccc(C(=O)Nc3ccc(S(=O)(=O)N4CCCCC4)cc3)c2C1=O	none (no result: Cav32 inh, E coli WT exp, PTK2B oligo ant, PostGolgi yeast, PostGolgi ctrl)
CC(=O)NS(=O)(=O)c1ccc(NC(=O)c2ccc(Br)o2)cc1	none (no result: Ecoli tolC)
Cc1cc2c(c(=O)n1C)C(Cc1ccccc1)C(C#N)=C(N)O2 (stereo not drawn)	none
COc1ccc(N2CCN(C(=O)CN(Cc3ccccc3)S(C)(=O)=O)CC2)cc1	none (no result: Ecoli tolC)
CCOC(=O)c1cc(CC)sc1NC(=O)Cc1ccsc1	Ecoli tolC 73.0
COc1ccc(NC(=S)Nc2cc(-c3ccccc3)[nH]n2)cc1Cl	PostGolgi ctrl 30.5 (no result: Ecoli tolC)
COC(=O)CN1C(c2ccccc2)=Nc2ccc(Cl)cc2C1c1ccccc1 (stereo not drawn)	Cav32 inh -6.7, PTK2B oligo ant -3, PostGolgi ctrl 30 (no result: Ecoli tolC)
COc1ccc(CNC(=O)Cn2nc(C(F)(F)F)c3c2CCC3)cc1	none
COc1cc(C)c(C(=O)Oc2cc(C)c(C(=O)O)c(O)c2C)c(OC)c1C	Cav32 inh -4.4 (no result: E coli WT exp, Ecoli tolC, PTK2B oligo ant, PostGolgi yeast, PostGolgi ctrl)
CCOC(=O)/C(C#N)=C(C)/C=C1\Sc2ccccc2N1CC	none (no result: Cav32 inh, E coli WT exp, Ecoli tolC, PostGolgi yeast, PostGolgi ctrl)
CC(C)CN(CC(C)C)S(=O)(=O)c1cc([N+](=O)[O-])ccc1N1CCCCCC1	Cav32 inh -5.2 (no result: Ecoli tolC)
CCOC(=O)c1sc(NC(=O)CN2CCCC2)c(C(=O)OCC)c1C	none (no result: Cav32 inh)
C/C(=N/OC(=O)c1c(F)cccc1F)c1nccs1	Cav32 inh -4.7 (no result: Ecoli tolC)
COc1ccc(S(=O)(=O)N2CCC(n3cnc4cc(C(F)(F)F)ccc43)CC2)cc1	Cav32 inh -6.2, PostGolgi ctrl 41
Cc1ccc(C(=O)CC2(O)C(=O)N(CCc3ccccc3)c3ccc(Br)cc32)o1 (stereo not drawn)	Cav32 inh -7.13, PostGolgi yeast 31.2
CCOCC(=O)NCc1ccc2c(c1)OCO2	none
